Experimental data reported in ChEMBL document CHEMBL1128248, “C-9 and N-substituted analogs of cis-(3aR)-(-)-2,3,3a,4,5,9b-hexahydro-3- propyl-1H-benz[e]indole-9-carboxamide: 5-HT1A receptor agonists with various degrees of metabolic stability” (J Med Chem, 1995).
Activity calls are given as the source filed them. No cut-off for these calls is given here.

Legend:
[1] = target: T1, 5-hydroxytryptamine receptor 1A (Rattus norvegicus, UniProt P19327); test: In vitro displacement of radioactively labeled ligand [3H]8-OH-DPAT from 5-hydroxytryptamine 1A receptor site in CHO cells; format: cell-based
T1 sequence (P19327 whole entry): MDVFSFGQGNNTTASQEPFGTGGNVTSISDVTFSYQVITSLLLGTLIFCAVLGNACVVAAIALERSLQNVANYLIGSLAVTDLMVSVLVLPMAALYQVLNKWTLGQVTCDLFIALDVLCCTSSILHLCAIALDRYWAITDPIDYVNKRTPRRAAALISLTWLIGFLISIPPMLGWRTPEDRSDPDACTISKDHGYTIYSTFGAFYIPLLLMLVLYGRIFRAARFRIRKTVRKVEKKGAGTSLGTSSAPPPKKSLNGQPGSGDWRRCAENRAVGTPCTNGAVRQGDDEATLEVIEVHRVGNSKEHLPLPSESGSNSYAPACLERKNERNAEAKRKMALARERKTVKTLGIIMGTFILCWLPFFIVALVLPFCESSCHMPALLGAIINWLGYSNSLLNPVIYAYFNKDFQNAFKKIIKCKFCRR

[2] = target: D(2) dopamine receptor (Rattus norvegicus, UniProt P61169); test: Displacement of [3H]U-86170 from Dopamine receptor D2
Sequence of D(2) dopamine receptor (P61169 whole entry): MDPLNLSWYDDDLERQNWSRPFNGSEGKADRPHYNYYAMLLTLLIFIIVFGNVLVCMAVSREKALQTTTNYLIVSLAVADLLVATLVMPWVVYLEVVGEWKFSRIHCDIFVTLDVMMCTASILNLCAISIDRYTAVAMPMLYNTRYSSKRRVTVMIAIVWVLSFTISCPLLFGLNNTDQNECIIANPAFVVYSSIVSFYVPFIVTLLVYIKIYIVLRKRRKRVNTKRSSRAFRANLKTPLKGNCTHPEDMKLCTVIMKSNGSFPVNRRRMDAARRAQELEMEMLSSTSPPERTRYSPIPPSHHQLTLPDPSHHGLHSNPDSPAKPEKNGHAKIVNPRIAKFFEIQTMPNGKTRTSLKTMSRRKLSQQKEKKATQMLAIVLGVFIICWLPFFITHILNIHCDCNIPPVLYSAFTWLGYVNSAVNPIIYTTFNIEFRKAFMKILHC
In short: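 Competition binding at cloned D2 receptors expressed in CHO-K1 cells, using the agonist [3H]U86170 (62 Ci/mmol, 2 nM) against 11 dilutions of test compound. IC50 was fitted to a one-site model by nonlinear least squares. Ki was obtained with the Cheng–Prusoff equation.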

[3] = species: Rattus norvegicus; test: (§1) In vitro metabolic stability of the test compound was evaluated after incubation in the presence of freshly isolated rat hepatocytes; format: ADME, Hepatocyte
In short: (§2)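 Rat hepatocytes were prepared by a modified collagenase perfusion method. Each compound was incubated at three concentrations in suspension at 5 million cells/mL. Initial rates were analysed by direct linear plot to give apparent Vmax and Km, and CLint = Vmax/Km. Rates were measured by HPLC and expressed relative to a reference compound incubated at the same time.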

[4] = species: Rattus norvegicus; test: as §1; format: functional, Hepatocyte; design: reference not given here
In short: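 Rat hepatocytes were isolated by modified collagenase perfusion and incubated as suspensions (5 million cells/mL) with each compound at three concentrations. Parent loss was followed by HPLC. Initial rates gave apparent Vmax and Km by direct linear plot, with CLint = Vmax/Km. Stability is expressed relative to a reference compound incubated at the same time.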

[5] = test system: Rattus norvegicus; test: In vivo effects on DA (dopamine) synthesis in corps striatum was reported after subcutaneous administration to reserpinized rats; inactive at a dose of 50; format: functional, organism-based
In short: (§3)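 Male Sprague–Dawley rats (200–300 g) given reserpine 5 mg/kg sc 18 h before; compounds sc in neck region, 5 mL/kg. DOPA accumulation in striatum or cortex measured by HPLC with electrochemical detection.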

[6] = test system: Rattus norvegicus; test: in vivo effects on DA (dopamine) synthesis in cortex was reported after subcutaneous administration to reserpinized rats; inactive at a dose of 50; format: functional, organism-based; in short: as §3
[7] = test system: Rattus norvegicus; test: postsynaptic effects was assessed by the increase in the locomotor activity (reversal of reserpine induced hypokinesia) during a 30 min period after subcutaneous administration using photocell motility meters at the dose of 50(micro M/kg); format: ADME, organism-based; conditions: in vivo, sc, 0.5 h
In short: (§4)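 Reserpine 5 mg/kg sc was given 18 h before testing to male Sprague–Dawley rats. Test drug was given sc in the neck, and rats were placed singly in photocell motility meters. Accumulated counts were recorded over 30 min (mean, n = 4), with gross behaviour observed throughout. Student's t test was applied.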

[8] = test system: Rattus norvegicus; test: (§5) 5-HTP accumulation in limbic system was determined in vivo; format: functional
In short: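 Male Sprague–Dawley rats (200–300 g) pretreated with reserpine 5 mg/kg sc 18 h beforehand; test drug given sc in neck, 5 mL/kg, neutral pH. 5-HTP in limbic system measured by HPLC with electrochemical detection.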

[9] = test system: Rattus norvegicus; test: as §5; format: functional; remark: listed apart in the source
In short: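 Male Sprague–Dawley rats (200–300 g), pretreated with reserpine 5 mg/kg sc 18 h before. Test drug given sc. 5-HTP measured in limbic brain tissue by HPLC with electrochemical detection. Dose–response curves were built from four to six dose levels (n = 4) for each substance and brain area. ED50 reported in μmol/kg sc.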

[10] = test system: Rattus norvegicus; test: in vivo effects on DA (dopamine) synthesis in cortex was reported after subcutaneous administration to reserpinized rats; inactive at a dose of 3.1; format: functional, organism-based
[11] = test system: Rattus norvegicus; test: In vivo effects on DA (dopamine) synthesis in corps striatum was reported after subcutaneous administration to reserpinized rats; inactive at a dose of 3.1; format: functional, organism-based
[12] = test system: Rattus norvegicus; test: postsynaptic effect was assessed by the increase in the locomotor activity (reversal of reserpine induced hypokinesia) during a 30 min period after subcutaneous administration using photocell motility meters at the dose of 3.1 uM/kg; format: ADME, organism-based; conditions: in vivo, sc, 0.5 h; in short: as §4
[13] = species: Rattus norvegicus; test: In vitro metabolic stability of the test compound was evaluated after incubation in the presence of freshly isolated rat hepatocytes; Metabolic stability NT = not tested; format: functional, Hepatocyte; in short: as §2
[14] = test system: Rattus norvegicus; test: in vivo effects on DA (dopamine) synthesis in cortex was reported after subcutaneous administration to reserpinized rats; inactive at a dose of 12.5; format: functional, organism-based; in short: as §3
[15] = test system: Rattus norvegicus; test: uM/kg); format: ADME, organism-based; conditions: in vivo
In short: (§6)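 Male Sprague–Dawley rats got reserpine 5 mg/kg sc in the neck 18 h before testing. Compound was given sc in the neck (5 mL/kg), and rats were placed singly in photocell motility meters. Accumulated counts were recorded over 30 min, mean ± SEM, n = 4, with Student's t test against reserpinized controls. Testing ran 9 a.m.–1 p.m.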

[16] = test system: Rattus norvegicus; test: In vivo effects on DA (dopamine) synthesis in corps striatum was reported after subcutaneous administration to reserpinized rats; inactive at a dose of 12.5; format: functional, organism-based; in short: as §3
[17] = test system: Rattus norvegicus; test: postsynaptic effects was assessed by the increase in the locomotor activity (reversal of reserpine induced hypokinesia) during a 30 min period after subcutaneous administration using photocell motility meters at the dose of 12.5(mic roM/kg); format: ADME, organism-based; conditions: in vivo, sc, 0.5 h; in short: as §4
[18] = test system: Rattus norvegicus; test: postsynaptic effects was assessed by the increase in the locomotor activity (reversal of reserpine induced hypokinesia) during a 30 min period after subcutaneous administration using photocell motility meters at dose of 12.5 (uM /kg); format: functional; in short: as §6
[19] = test system: Rattus norvegicus; test: in vivo effects on DA (dopamine) synthesis in cortex was reported after subcutaneous administration to reserpinized rats; inactive at a dose of 100; format: functional, organism-based
[20] = test system: Rattus norvegicus; test: In vivo effects on DA (dopamine) synthesis in corps striatum was reported after subcutaneous administration to reserpinized rats; inactive at a dose of 100; format: functional, organism-based

Structure (SMILES)	Ki [1] [µM]	Ki [2] [µM]	Metabolic stability [4]	also measured
NC(=O)c1cccc2c1[C@@H]1CCN(CCCCl)[C@@H]1CC2	0.015	> 1		Metabolic stability [3]: 0.22
C#CCN1CC[C@H]2c3c(cccc3C(N)=O)CC[C@H]21	0.048	> 1	0.37	
FCCCN1CC[C@H]2c3c(Br)cccc3CC[C@H]21	0.0047	0.047		
CC(C)CN1CC[C@H]2c3c(cccc3C(N)=O)CC[C@H]21	0.042	> 1	0.23	
COCCN1CC[C@H]2c3c(Br)cccc3CC[C@H]21	0.097	0.252		
ClCCCN1CC[C@H]2c3c(Br)cccc3CC[C@H]21	0.012	0.073		
C=CCCN1CC[C@H]2c3c(cccc3C(N)=O)CC[C@H]21	0.082	> 1	0.33	
CN1CC[C@H]2c3c(cccc3C(N)=O)CC[C@H]21		> 1	4.9	ED50 [5]: inactive; ED50 [6]: inactive; Locomotor activity [7]: 23; ED50 [8]: 17.6 µmol/kg
CCCN1CC[C@H]2c3c(cccc3C(=O)C(C)C)CC[C@H]21	0.0012	0.062	0.8	ED50 [9]: 0.025 µmol/kg; ED50 [10]: inactive; ED50 [11]: inactive; Locomotor activity [12]: 450
C=CCNC(=O)c1cccc2c1[C@@H]1CCN(CCC)[C@@H]1CC2	0.0022	> 1	0.4	ED50 [5]: inactive; ED50 [6]: inactive; Locomotor activity [7]: 82; ED50 [8]: 0.8 µmol/kg
CCCN(CCC)C(=O)c1cccc2c1[C@@H]1CCN(CCC)[C@@H]1CC2	0.434	> 1		
CCCCN1CC[C@H]2c3c(Br)cccc3CC[C@H]21	0.045	0.075		
CN1CC[C@H]2c3c(Br)cccc3CC[C@H]21	0.024	0.041		
CCCCN1CC[C@H]2c3c(cccc3C(N)=O)CC[C@H]21	0.083	> 1	0.3	
CC(C)=CCN1CC[C@H]2c3c(cccc3C(N)=O)CC[C@H]21	0.271	> 1		Metabolic stability [13]: 0
C=CCCN1CC[C@H]2c3c(Br)cccc3CC[C@H]21	0.034	0.055		
COCCN1CC[C@H]2c3c(cccc3C(N)=O)CC[C@H]21	0.129	> 1	0.58	
C=CCN1CC[C@H]2c3c(Br)cccc3CC[C@H]21	0.001	0.0032		
C=CCN1CC[C@H]2c3c(cccc3C(N)=O)CC[C@H]21	0.0015	> 1	1	ED50 [14]: inactive; Locomotor activity [15]: 215; ED50 [16]: inactive; ED50 [8]: 0.04 µmol/kg
Brc1cccc2c1[C@@H]1CCN(CC3CC3)[C@@H]1CC2	0.0047	0.119		
CCCN1CC[C@H]2c3c(cccc3C(=O)NCc3ccccc3)CC[C@H]21	0.022	> 1	0.16	Locomotor activity [17]: 41; ED50 [5]: inactive; ED50 [6]: inactive; ED50 [8]: 7 µmol/kg
CCCN1CC[C@H]2c3c(cccc3C(N)=O)CC[C@H]21	0.0019	> 1.63	1	ED50 [5]: inactive; Locomotor activity [18]: 249; ED50 [6]: inactive; ED50 [8]: 0.28 µmol/kg
NC(=O)c1cccc2c1[C@@H]1CCN(CCCF)[C@@H]1CC2	0.0039	> 1	0.68	
CC(C)=CCN1CC[C@H]2c3c(Br)cccc3CC[C@H]21	0.266	0.018		Metabolic stability [3]: 0.21
CCN1CC[C@H]2c3c(cccc3C(N)=O)CC[C@H]21	0.023	> 1	1.5	ED50 [9]: 2 µmol/kg; Locomotor activity [17]: 13; ED50 [19]: inactive; ED50 [20]: inactive
NC(=O)c1cccc2c1[C@@H]1CCN(CC3CC3)[C@@H]1CC2	0.0083	> 1	0.5	ED50 [5]: inactive; ED50 [6]: inactive; Locomotor activity [7]: 32; ED50 [8]: 1 µmol/kg
CCN1CC[C@H]2c3c(Br)cccc3CC[C@H]21	0.011	0.034		
